Reference: ChEMBL document CHEMBL3826882, “Discovery of 1-((2R,4aR,6R,7R,7aR)-2-Isopropoxy-2-oxidodihydro-4H,6H-spiro[furo[3,2-d][1,3,2]dioxaphosphinine-7,2'-oxetan]-6-yl)pyrimidine-2,4(1H,3H)-dione (JNJ-54257099), a 3'-5'-Cyclic Phosphate Ester Prodrug of 2'-Deoxy-2'-Spirooxetane Uridine Triphosphate Useful for HCV Inhibition” (J Med Chem, 2016)

Assays:
[1] = system: Hepatocyte; test: Prodrug conversion in human primary hepatocytes assessed as 2'-deoxy-2'-spirooxetane uridine triphosphate level per million cells at 2 uM after 24 hrs using radiolabelled compound by LC-MS/MS analysis; format: ADME, cell-based
In short: (§1)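 Study A: fresh primary hepatocyte cultures from mouse, rat, dog and human incubated with tritiated prodrug at 2 or 62.5 µM for 4 or 24 h. Triphosphate in cell lysates reported as pmol/million hepatocytes. Duplicate or single measurements.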

[2] = system: Hepatocyte; test: Stability in human primary hepatocyte supernatant assessed as parent compound level at 2 uM after 4 to 24 hrs using radiolabeled compound by HPLC analysis; format: ADME, cell-based; details: hepatocytes
[3] = system: Hepatocyte; test: Drug metabolism in human primary hepatocyte supernatant assessed as 1-[(4aR,6R,7R,7aR)-2-hydroxy-2-oxidodihydro-4H-spiro[furo[3,2-d][1,3,2]dioxaphosphinine-7,2'-oxetan]-6-yl]pyrimidine-2,4(1H,3H)-dione formation at 2 to 62.5 uM after 4 to 24 hrs using radiolabelled compound by HPLC analysis; format: ADME, cell-based; details: hepatocytes
In short: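 Fresh primary hepatocyte cultures incubated with tritiated prodrug (5'-[3H]) at 2 and 62.5 µM for 4 and 24 h. Supernatants taken after protein precipitation and profiled by HPLC with radioactivity detection. Cell lysates profiled for metabolites by radio-LC. Cyclic monophosphate also measured by LC/MS/MS.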

[4] = Prodrug conversion in dog primary hepatocytes assessed as 2'-deoxy-2'-spirooxetane uridine triphosphate level per million cells at 62.5 uM after 24 hrs using radiolabelled compound by LC-MS/MS analysis; format: ADME, cell-based, Canis lupus familiaris, Hepatocyte; in short: as §1
[5] = Prodrug conversion in dog primary hepatocytes assessed as 2'-deoxy-2'-spirooxetane uridine triphosphate level per million cells at 2 uM after 24 hrs using radiolabelled compound by LC-MS/MS analysis; format: ADME, cell-based, Canis lupus familiaris, Hepatocyte; in short: as §1
[6] = Stability in human HuH7 cells assessed as parent compound level at 100 uM incubated for 96 hrs by LC-MS analysis; format: ADME, cell-based; details: huh-7, 96 h
In short: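 Huh-7 replicon-containing cells incubated 96h with prodrug at 100µM; cell lysates analysed by LC-MS for triphosphate and remaining unmetabolised prodrug.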

[7] = system: Hepatocyte; test: Prodrug conversion in human hepatocytes assessed as 2'-deoxy-2'-spirooxetane uridine triphosphate formation in presence of pan-CYP inhibitor 1-ABT by LC-MS/MS analysis; format: ADME, cell-based
[8] = system: Hepatitis C virus; test: Antiviral activity against HCV genotype 1a infected in homozygous cDNA-uPA chimeric SCID mouse bearing humanized hepatocytes assessed as change in HCV RNA level in serum at 50 mg/kg, po bid administered through gavage for 7 days by RT-PCR method; format: functional, Hepacivirus hominis, subtype 1a, Hepatocyte
In short: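 Male chimeric SCID cDNA-uPA+/+ mice with human hepatocyte liver (≥70% replacement by blood human albumin) and serum HCV RNA >1.0×10^6 copies/mL the week before dosing. Oral gavage for 7 days in 20% HP-β-CD, 50-200 mg/kg QD or BID. Serum sampled pre-dose on days 1, 2, 3, 5 and 7. Real-time PCR; mean change in log10 copies/mL, day 7 vs day 1 pre-dose.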

[9] = Cmax in mouse plasma at 50 mg/kg, po; format: ADME, organism-based; design: dose 50 mg/kg, route oral
[10] = biological target: Cytochrome P450 3A4 (Homo sapiens, UniProt P08684); test: Drug metabolism in baculovirus infected insect cell microsomes expressing human CYP3A4 assessed as CYP3A4-mediated intrinsic clearance per pmol CYP3A4 at 22.7 uM; format: ADME; details: recombinant enzyme
Sequence of Cytochrome P450 3A4 (P08684 whole entry): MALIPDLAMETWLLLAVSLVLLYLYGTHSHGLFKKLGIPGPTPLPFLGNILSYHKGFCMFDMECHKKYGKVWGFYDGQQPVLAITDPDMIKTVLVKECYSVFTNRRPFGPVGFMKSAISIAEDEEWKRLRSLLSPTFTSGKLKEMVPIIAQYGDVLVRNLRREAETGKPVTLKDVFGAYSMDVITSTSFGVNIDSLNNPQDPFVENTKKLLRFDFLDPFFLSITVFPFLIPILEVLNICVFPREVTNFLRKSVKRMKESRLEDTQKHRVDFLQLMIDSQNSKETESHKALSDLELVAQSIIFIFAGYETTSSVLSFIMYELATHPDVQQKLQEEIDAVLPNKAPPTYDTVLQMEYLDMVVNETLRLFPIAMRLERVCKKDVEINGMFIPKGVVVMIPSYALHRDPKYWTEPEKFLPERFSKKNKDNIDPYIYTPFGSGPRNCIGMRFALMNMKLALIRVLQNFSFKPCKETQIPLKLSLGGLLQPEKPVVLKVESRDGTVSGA
In short: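 Incubation at 22.7 µM with human CYP3A4 supersomes. Intrinsic clearance (µL/min.pmol P450) and half-life (min) were determined.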

[11] = system: Hepatocyte; test: Drug level in human hepatocytes treated with JNJ-54257099 in presence of CYP2C8 and CYP2C9 inhibitor montelukast by LC-MS/MS analysis; format: ADME, cell-based
[12] = system: Hepatocyte; test: Drug metabolism in human hepatocytes assessed as ((4R,5R,7R,8R)-5-(2,4-dioxo-3,4-dihydropyrimidin-1(2H)-yl)-8-hydroxy-1,6-dioxaspiro[3.4]octan-7-yl)methyl dihydrogen phosphate formation in presence of pan-PDE inhibitor ibudilast by LC-MS/MS analysis; format: ADME, cell-based
[13] = system: Liver; test: Tmax in dog liver assessed as 2'-deoxy-2'-spirooxetane uridine triphosphate at 50 mg/kg, po; format: ADME, organism-based, Canis lupus familiaris; details: in vivo
In short: (§2)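 Single oral dose of 50 mg/kg formulated in 20% HP-β-cyclodextrin. Prodrug and its triphosphate were measured in plasma and liver (ng/mL or ng/g) over time, and Cmax, tmax, AUC, tlast and t1/2 were derived. For some analytes, data from two independent studies are reported.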

[14] = system: Hepatocyte; test: Drug metabolism in human hepatocytes assessed as ((4R,5R,7R,8R)-5-(2,4-dioxo-3,4-dihydropyrimidin-1(2H)-yl)-8-hydroxy-1,6-dioxaspiro[3.4]octan-7-yl)methyl dihydrogen phosphate formation in presence of CYP2C8 and CYP2C9 inhibitor montelukast by LC-MS/MS analysis; format: ADME, cell-based
[15] = system: Liver; test: Tlast in rat liver at 50 mg/kg, po; format: ADME, organism-based; details: in vivo; in short: as §2
[16] = Tmax in rat plasma at 50 mg/kg, po; format: ADME, organism-based; in short: as §2
[17] = system: Liver; test: Tlast in dog liver at 50 mg/kg, po; format: ADME, organism-based, Canis lupus familiaris; details: in vivo; in short: as §2
[18] = AUC (0 to last) in mouse plasma at 50 mg/kg, po; format: ADME, organism-based; design: dose 50 mg/kg, route oral, time 0 - last
In short: (§3)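 Oral dose 50 mg/kg, formulated in 20% HP-β-cyclodextrin. Prodrug and triphosphate were measured in plasma and liver (ng/mL or ng/g). Parameters derived were Cmax, tmax, AUC0-last, AUC0-inf and t1/2. Some prodrug data come from two independent studies.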

[19] = system: Liver; test: AUC (0 to last) in mouse liver assessed as 2'-deoxy-2'-spirooxetane uridine triphosphate at 50 mg/kg, po; format: ADME, organism-based; details: in vivo; in short: as §3
[20] = system: Hepatocyte; test: Prodrug conversion in mouse primary hepatocytes assessed as 2'-deoxy-2'-spirooxetane uridine triphosphate formation measured at 8 hrs by LC-MS/MS analysis; format: ADME, cell-based
In short: (§4)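 Hepatocyte primary cultures followed over time for triphosphate formation in cell lysates: rat and mouse up to 24 h, human up to 96 h.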

[21] = Cmax in rat plasma at 50 mg/kg, po; format: ADME, organism-based; design: dose 50 mg/kg, route oral
[22] = system: Hepatocyte; test: Prodrug conversion in human primary hepatocytes assessed as 2'-deoxy-2'-spirooxetane uridine triphosphate formation measured at 8 hrs by LC-MS/MS analysis; format: ADME, cell-based; in short: as §4
[23] = Tmax in dog liver at 50 mg/kg, po; format: ADME, organism-based, Canis lupus familiaris; in short: as §2
[24] = system: Hepatocyte; test: Drug metabolism in human hepatocytes assessed as ((4R,5R,7R,8R)-5-(2,4-dioxo-3,4-dihydropyrimidin-1(2H)-yl)-8-hydroxy-1,6-dioxaspiro[3.4]octan-7-yl)methyl dihydrogen phosphate formation in presence of CYP3A4 inhibitor ketoconazole by LC-MS/MS analysis; format: ADME, cell-based
[25] = system: Hepatocyte; test: Prodrug conversion in rat primary hepatocytes assessed as 2'-deoxy-2'-spirooxetane uridine triphosphate formation measured at 2 hrs by LC-MS/MS analysis; format: ADME, cell-based; in short: as §4
[26] = Cmax in mouse liver at 50 mg/kg, po; format: ADME, organism-based; design: dose 50 mg/kg, route oral
[27] = system: Hepatocyte; test: Drug metabolism in human hepatocytes assessed as ((4R,5R,7R,8R)-5-(2,4-dioxo-3,4-dihydropyrimidin-1(2H)-yl)-8-hydroxy-1,6-dioxaspiro[3.4]octan-7-yl)methyl dihydrogen phosphate formation in presence of PDE4 inhibitor rolipram by LC-MS/MS analysis; format: ADME, cell-based
[28] = system: Hepatocyte; test: Prodrug conversion in human cryopreserved hepatocytes assessed as 2'-deoxy-2'-spirooxetane uridine triphosphate level per million cells at 10 uM after 24 hrs by LC-MS/MS analysis; format: ADME, cell-based
In short: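 Plated cryopreserved hepatocytes (study B) incubated with 10 µM unlabeled prodrug for 2, 8 or 24 h. Triphosphate measured in cell lysates and expressed as pmol/million hepatocytes. Quantification limit 2 ng/10^6 cells.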

[29] = system: Liver; test: AUC (0 to last) in rat liver at 50 mg/kg, po; format: ADME, organism-based; details: in vivo; in short: as §3

[3H]C1O[P@](=O)(OC(C)C)O[C@@H]2[C@@H]1O[C@@H](n1ccc(=O)[nH]c1=O)[C@@]21CCO1 (some centres undefined)
Drug metabolism [1]: 0.025 pmol
Stability [2]: Stable
Drug metabolism [3]: metabolite_detected
Drug metabolism [4]: 0.11 pmol
Drug metabolism [5]: 0.007 pmol

CC(C)O[P@@]1(=O)OC[C@H]2O[C@@H](n3ccc(=O)[nH]c3=O)[C@@]3(CCO3)[C@@H]2O1
Stability [6]: Stable
Drug metabolism [7]: metabolite_notdetected
Activity [8]: -0.45
Cmax [9]: 851 ng/mL
CL [10]: 0.058 µL/min
Drug uptake [11]: Active
Drug metabolism [12]: metabolite_detected
Tmax [13]: 4 h
Drug metabolism [14]: metabolite_detected
Tlast [15]: 6 h
Tmax [16]: 0.5 h
Tlast [17]: 24 h
AUC(0-t) [18]: 2560 ng·h/mL
AUClast [19]: 126982 ng·h/g
Drug metabolism [20]: metabolite_detected
Cmax [21]: 1290 ng/mL
Drug metabolism [22]: metabolite_detected
Tmax [23]: 1 h
Drug metabolism [24]: metabolite_notdetected
Drug metabolism [25]: metabolite_detected
Cmax [26]: 701 ng/g
Drug metabolism [27]: metabolite_detected
Drug metabolism [28]: 0.151 pmol
AUClast [29]: 2489 ng·h/g
